Results taken from ChEMBL document CHEMBL3853281, “Pregnane-10,2-carbolactones from a Hawaiian Marine Sponge in the Genus Myrmekioderma” (J Nat Prod, 2016).

Tests used:
[1] = target: T1, Nuclear receptor subfamily 1 group I member 2 (Homo sapiens, UniProt O75469); assay: Activation of human PXR expressed in human DPX2 cells assessed as induction of CYP3A4 gene expression at 1 uM measured after 24 hrs by luciferase reporter gene assay relative to rifampicin; format: cell-based; conditions: dpx2, 24 h
T1 sequence (O75469 whole entry): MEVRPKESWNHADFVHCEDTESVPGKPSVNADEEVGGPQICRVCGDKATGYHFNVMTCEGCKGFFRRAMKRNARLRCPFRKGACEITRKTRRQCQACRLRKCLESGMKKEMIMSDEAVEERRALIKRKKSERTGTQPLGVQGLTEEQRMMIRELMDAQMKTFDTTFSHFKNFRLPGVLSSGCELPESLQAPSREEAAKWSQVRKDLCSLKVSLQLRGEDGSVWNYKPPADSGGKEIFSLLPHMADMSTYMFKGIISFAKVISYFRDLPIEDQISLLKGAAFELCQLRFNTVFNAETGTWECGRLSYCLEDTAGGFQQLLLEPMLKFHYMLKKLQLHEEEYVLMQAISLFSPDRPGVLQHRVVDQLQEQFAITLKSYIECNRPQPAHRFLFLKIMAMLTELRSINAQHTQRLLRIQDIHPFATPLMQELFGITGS
Procedure, shortened: (§1)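 PXR reporter run in stable DPX2 cells expressing human PXR with a luciferase reporter linked to two human CYP3A4 promoters. Compound (six concentrations, duplicate wells) was added 24 h after seeding, with a further 24 h incubation. Viability was read first, then luciferase in the same wells. Rifampicin was the reference at seven concentrations; activation is given as % of rifampicin response, with rifampicin at 10 μM.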

[2] = target: T1, Nuclear receptor subfamily 1 group I member 2; assay: Activation of human PXR expressed in human DPX2 cells assessed as induction of CYP3A4 gene expression at 0.4 uM measured after 24 hrs by luciferase reporter gene assay relative to rifampicin; format: cell-based; conditions: dpx2, 24 h; procedure, shortened: as §1
[3] = target: T2, PXR (NR1I2); CYP3A4 gene expression (Homo sapiens, UniProt O75469); assay: Activation of human PXR expressed in human DPX2 cells assessed as induction of CYP3A4 gene expression at 4 uM measured after 24 hrs by luciferase reporter gene assay relative to control; format: cell-based; conditions: DPX2 cells expressing human PXR, read-out: FC
T2 sequence (O75469 whole entry): T1 sequence (O75469 whole entry)
Procedure, shortened: (§2)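 DPX2 cells stably carrying human PXR (NR1I2) and a luciferase reporter under two human CYP3A4 promoters. Cells were seeded, treated 24 h later with six compound concentrations in duplicate wells, then incubated 24 h more. Viable cells were counted by a fluorescent cytotoxicity read in the same wells, then luciferase (ONE-Glo) was read. Fold activation is relative to DMSO vehicle-treated cells.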

[4] = target: T1, Nuclear receptor subfamily 1 group I member 2; assay: Activation of human PXR expressed in human DPX2 cells assessed as induction of CYP3A4 gene expression at 40 uM measured after 24 hrs by luciferase reporter gene assay relative to rifampicin; format: cell-based; conditions: dpx2, 24 h; procedure, shortened: as §1
[5] = target: T2, PXR (NR1I2); CYP3A4 gene expression; assay: Activation of human PXR expressed in human DPX2 cells assessed as induction of CYP3A4 gene expression at 40 uM measured after 24 hrs by luciferase reporter gene assay relative to control; format: cell-based; conditions: DPX2 cells expressing human PXR, read-out: FC; procedure, shortened: as §2
[6] = target: T1, Nuclear receptor subfamily 1 group I member 2; assay: Activation of human PXR expressed in human DPX2 cells assessed as induction of CYP3A4 gene expression at 4 uM measured after 24 hrs by luciferase reporter gene assay relative to rifampicin; format: cell-based; conditions: dpx2, 24 h; procedure, shortened: as §1
[7] = target: T1, Nuclear receptor subfamily 1 group I member 2; assay: Activation of human PXR expressed in human DPX2 cells assessed as induction of CYP3A4 gene expression at 0.1 uM measured after 24 hrs by luciferase reporter gene assay relative to rifampicin; format: cell-based; conditions: dpx2, 24 h; procedure, shortened: as §1
[8] = target: T2, PXR (NR1I2); CYP3A4 gene expression; assay: Activation of human PXR expressed in human DPX2 cells assessed as induction of CYP3A4 gene expression at 0.4 uM measured after 24 hrs by luciferase reporter gene assay relative to control; format: cell-based; conditions: DPX2 cells expressing human PXR, read-out: FC; procedure, shortened: as §2
[9] = target: T1, Nuclear receptor subfamily 1 group I member 2; assay: Activation of human PXR expressed in human DPX2 cells assessed as induction of CYP3A4 gene expression at 10 uM measured after 24 hrs by luciferase reporter gene assay relative to rifampicin; format: cell-based; conditions: dpx2, 24 h; procedure, shortened: as §1
[10] = target: T2, PXR (NR1I2); CYP3A4 gene expression; assay: Activation of human PXR expressed in human DPX2 cells assessed as induction of CYP3A4 gene expression at 10 uM measured after 24 hrs by luciferase reporter gene assay relative to control; format: cell-based; conditions: DPX2 cells expressing human PXR, read-out: FC; procedure, shortened: as §2
[11] = target: T2, PXR (NR1I2); CYP3A4 gene expression; assay: Activation of human PXR expressed in human DPX2 cells assessed as induction of CYP3A4 gene expression at 0.1 uM measured after 24 hrs by luciferase reporter gene assay relative to control; format: cell-based; conditions: DPX2 cells expressing human PXR, read-out: FC; procedure, shortened: as §2
[12] = target: T2, PXR (NR1I2); CYP3A4 gene expression; assay: Activation of human PXR expressed in human DPX2 cells assessed as induction of CYP3A4 gene expression at 1 uM measured after 24 hrs by luciferase reporter gene assay relative to control; format: cell-based; conditions: DPX2 cells expressing human PXR, read-out: FC; procedure, shortened: as §2
[13] = target: Beta-secretase 1 (Homo sapiens, UniProt P56817); assay: Inhibition of BACE1 (unknown origin) assessed as cleavage of amyloid precursor protein by beta-galactosidase enzyme complementation assay
Sequence of Beta-secretase 1 (P56817 whole entry): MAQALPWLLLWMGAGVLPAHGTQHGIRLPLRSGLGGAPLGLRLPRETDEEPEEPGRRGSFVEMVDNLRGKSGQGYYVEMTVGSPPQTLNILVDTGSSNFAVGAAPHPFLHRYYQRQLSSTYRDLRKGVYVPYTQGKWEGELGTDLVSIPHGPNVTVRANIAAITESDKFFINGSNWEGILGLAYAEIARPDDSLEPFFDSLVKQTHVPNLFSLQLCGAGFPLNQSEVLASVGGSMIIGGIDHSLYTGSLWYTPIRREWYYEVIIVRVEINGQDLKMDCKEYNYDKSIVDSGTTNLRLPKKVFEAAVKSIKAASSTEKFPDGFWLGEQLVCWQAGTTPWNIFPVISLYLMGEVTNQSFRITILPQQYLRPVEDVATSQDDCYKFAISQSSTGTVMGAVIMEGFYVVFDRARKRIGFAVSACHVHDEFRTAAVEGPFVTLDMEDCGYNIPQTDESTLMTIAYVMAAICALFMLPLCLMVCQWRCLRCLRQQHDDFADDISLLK

Row | Activity [1] [%] | Activity [2] [%] | fold induction at 24 h, 4 µM [3] | Activity [4] [%] | fold induction at 24 h, 40 µM [5] | Activity [6] [%] | Activity [7] [%] | fold induction at 24 h, 0.4 µM [8] | Activity [9] [%] | fold induction at 24 h, 10 µM [10] | fold induction at 24 h, 0.1 µM [11] | fold induction at 24 h, 1 µM [12] | IC50 [13] [µM] | Structure (SMILES)
1 | 2 | 4 | 1.2 | 28 | 3.7 | 2 | 3 | 1.4 | 6 | 1.6 | 1.3 | 1.2 | – | C/C=C1\CC[C@H]2[C@@H]3CC=C4[C@@H](O)[C@@H](O)[C@@H]5C[C@]4(C(=O)O5)[C@H]3CC[C@]12C
2 | – | – | – | – | – | – | – | – | – | – | – | – | 82 | CC[C@]1(C)CCC2=C1CC[C@H]1[C@H]2C[C@@H](Cl)C2=C[C@@H](O)[C@@H]3C[C@@]21C(=O)O3
